Source: ChEMBL document CHEMBL1240310, “Combinatorial chemistry identifies high-affinity peptidomimetics against alpha4beta1 integrin for in vivo tumor imaging” (Nat Chem Biol, 2006)
One block for each compound: values may come before it. Active and inactive are the calls of the source. The rule behind the calls is not given here.

How the values were obtained:
Mus musculus [1] = test: In vivo inhibition of alpha4beta1 integrin expressed in human Molt-4 cells xenografted into mouse at 60 nmol/kg, iv up to 24 hrs by NIRF imaging; type: functional, organism-based
Summary of the method: (§1)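 Nude (nu/nu) mice bearing subcutaneous shoulder Molt-4 xenografts (about 5 × 10^6 cells injected; tumors 0.5–1.0 cm). Probe made by complexing biotinylated ligand with SA-Alexa Fluor680 at 5:1 molar ratio, 1 h, 4 °C. Given 60 nmol kg-1 i.v. (n = 3). Imaged under pentobarbital anesthesia (60 mg kg-1 i.p.) at 0–44 h; excitation 625 nm, emission 700 nm, 30 s exposure. Tumor vs normal ROI intensities compared.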

CHO [2] = test: Binding affinity to alpha4beta1 integrin G184A mutant expressed in CHO cells by flow cytometry; type: cell-based
Summary of the method: (§2)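 CHO cells stably expressing wild-type or single-Ala mutant human α4 paired with endogenous hamster β1. Cells incubated with biotinylated ligand in TBS (1 mM Mn2+), then SA-PE, and read by flow cytometry. Binding normalized to α4 expression measured with mAb B5G10. Mean ± s.d. of triplicates.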

[3] = molecular target: T1, Integrin alpha-4/beta-1 (Homo sapiens) (UniProt P05556+P13612); test: Binding affinity to alpha4beta1 integrin expressed in CHO cells by flow cytometry; type: cell-based
Summary of the method: (§3)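 Cells (0.5 × 10^6) incubated with biotinylated ligand (100 nM) for 1 h at 4 °C in TBS with 1 mM Mg2+/Mn2+, washed, then stained with SA-PE. Fluorescence of 10,000 cells read by flow cytometry. Integrin-transfected CHO lines as previously described; α4 expression probed with anti-α4 mAb P1H4 plus FITC secondary.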

[4] = molecular target: T1, Integrin alpha-4/beta-1 (Homo sapiens); test: Binding affinity to alpha4beta1 integrin expressed in human K562 cells by flow cytometry; type: cell-based; summary of the method: as §3
[5] = molecular target: Integrin alpha2/beta1 (Homo sapiens) (UniProt P05556+P17301); test: Binding affinity to alpha2beta1 integrin expressed in CHO cells by flow cytometry; type: cell-based; summary of the method: as §3
[6] = molecular target: ITGA6-ITGB1 complex (Homo sapiens) (UniProt P05556+P23229); test: Binding affinity to alpha6beta1 integrin expressed in CHO cells by flow cytometry; type: cell-based; summary of the method: as §3
[7] = molecular target: ITGB1-ITGA9 complex (Homo sapiens) (UniProt P05556+Q13797); test: Binding affinity to alpha9beta1 integrin expressed in CHO cells by flow cytometry; type: cell-based; summary of the method: as §3
[8] = molecular target: Intercellular adhesion molecule (ICAM-1), Integrin alpha-L/beta-2 (Homo sapiens) (UniProt P20701+P05362+P05107); test: Binding affinity to alphaLbeta2 integrin expressed in CHO cells by flow cytometry; type: cell-based; summary of the method: as §3
[9] = molecular target: Integrin alpha-M/beta-2 (Homo sapiens) (UniProt P05107+P11215); test: Binding affinity to alphaMbeta2 integrin expressed in CHO cells by flow cytometry; type: cell-based; summary of the method: as §3
[10] = molecular target: T1, Integrin alpha-4/beta-1 (Homo sapiens); test: Binding affinity to alpha4beta1 integrin transfected human Molt-4 cells by flow cytometry; type: cell-based; summary of the method: as §3
[11] = molecular target: T1, Integrin alpha-4/beta-1 (Homo sapiens); test: Binding affinity to alpha4beta1 integrin expressed in human Reh cells by flow cytometry; type: cell-based; summary of the method: as §3
[12] = molecular target: T1, Integrin alpha-4/beta-1 (Homo sapiens); test: Binding affinity to alpha4beta1 integrin expressed in human HL-60 cells by flow cytometry; type: cell-based; summary of the method: as §3
CHO [13] = test: Binding affinity to human alpha4 G181A mutant/hamster beta-1 integrin expressed in CHO cells by flow cytometry; type: cell-based; summary of the method: as §2
CHO [14] = test: Binding affinity to human alpha4 P183A mutant/hamster beta-1 integrin expressed in CHO cells by flow cytometry; type: cell-based; summary of the method: as §2
CHO [15] = test: Binding affinity to human alpha4 S185A mutant/hamster beta-1 integrin expressed in CHO cells by flow cytometry; type: cell-based; summary of the method: as §2
CHO [16] = test: Binding affinity to human alpha4 S186A mutant/hamster beta-1 integrin expressed in CHO cells by flow cytometry; type: cell-based; summary of the method: as §2
CHO [17] = test: Binding affinity to human alpha4 Y187A mutant/hamster beta-1 integrin expressed in CHO cells by flow cytometry; type: cell-based; summary of the method: as §2
CHO [18] = test: Binding affinity to human alpha4 W188A mutant/hamster beta-1 integrin expressed in CHO cells by flow cytometry; type: cell-based; summary of the method: as §2
CHO [19] = test: Binding affinity to human alpha4 T189A mutant/hamster beta-1 integrin expressed in CHO cells by flow cytometry; type: cell-based; summary of the method: as §2
CHO [20] = test: Binding affinity to human alpha4 G190A mutant/hamster beta-1 integrin expressed in CHO cells by flow cytometry; type: cell-based; summary of the method: as §2
CHO [21] = test: Binding affinity to human alpha4 S191A mutant/hamster beta-1 integrin expressed in CHO cells by flow cytometry; type: cell-based; summary of the method: as §2
CHO [22] = test: Binding affinity to human alpha4 Y195A mutant/hamster beta-1 integrin expressed in CHO cells by flow cytometry; type: cell-based; summary of the method: as §2
CHO [23] = test: Binding affinity to human alpha4 N196A mutant/hamster beta-1 integrin expressed in CHO cells by flow cytometry; type: cell-based; summary of the method: as §2
CHO [24] = test: Binding affinity to human alpha4 N200A mutant/hamster beta-1 integrin expressed in CHO cells by flow cytometry; type: cell-based; summary of the method: as §2
CHO [25] = test: Binding affinity to human alpha4 K201A mutant/hamster beta-1 integrin expressed in CHO cells by flow cytometry; type: cell-based; summary of the method: as §2
CHO [26] = test: Binding affinity to human alpha4 Y202A mutant/hamster beta-1 integrin expressed in CHO cells by flow cytometry; type: cell-based; summary of the method: as §2
CHO [27] = test: Binding affinity to human alpha4 K203A mutant/hamster beta-1 integrin expressed in CHO cells by flow cytometry; type: cell-based; summary of the method: as §2
Mus musculus [28] = test: In vivo inhibition of alpha4beta1 integrin expressed in human Molt-4 cells xenografted into mouse at 60 nmol/kg, iv up to 44 hrs by NIRF imaging; type: functional, organism-based; summary of the method: as §1
[29] = molecular target: T1, Integrin alpha-4/beta-1 (Homo sapiens); test: Inhibition of integrin alpha-4-beta-1-mediated Jurkat cell adhesion to VCAM-1 coated surface by BCECF fluorescence analysis; type: cell-based
[30] = molecular target: T1, Integrin alpha-4/beta-1 (Homo sapiens); test: Inhibition of integrin alpha-4-beta-1-mediated Jurkat cell adhesion to CS-1 coated surface by BCECF fluorescence analysis
[31] = molecular target: T1, Integrin alpha-4/beta-1 (Homo sapiens); test: Binding affinity to alpha4beta1 integrin expressed in peripheral blood lymphocytes; type: cell-based
Summary of the method: (§4)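 Normal peripheral blood lymphocytes isolated from healthy-donor blood by Ficoll-Paque gradient. Cells (0.5 × 10^6) incubated 1 h at 4 °C with biotinylated ligand (100 nM) in TBS, then SA-PE, and 10,000 cells read by flow cytometry. Mn2+ added for integrin activation where indicated. Activation state checked with anti-β1 LIBS mAb.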

[32] = molecular target: T1, Integrin alpha-4/beta-1 (Homo sapiens); test: Binding affinity to alpha4beta1 integrin expressed in peripheral blood lymphocytes in presence of Mn2+; type: cell-based; summary of the method: as §4
CHO [33] = test: Binding affinity to wild type human alpha4hamster beta-1 integrin expressed […] cells by flow cytometry; type: cell-based; summary of the method: as §2

Sequence of Integrin alpha-M/beta-2 (Homo sapiens) (P05107 23-769 limits assumed, other chains not shown): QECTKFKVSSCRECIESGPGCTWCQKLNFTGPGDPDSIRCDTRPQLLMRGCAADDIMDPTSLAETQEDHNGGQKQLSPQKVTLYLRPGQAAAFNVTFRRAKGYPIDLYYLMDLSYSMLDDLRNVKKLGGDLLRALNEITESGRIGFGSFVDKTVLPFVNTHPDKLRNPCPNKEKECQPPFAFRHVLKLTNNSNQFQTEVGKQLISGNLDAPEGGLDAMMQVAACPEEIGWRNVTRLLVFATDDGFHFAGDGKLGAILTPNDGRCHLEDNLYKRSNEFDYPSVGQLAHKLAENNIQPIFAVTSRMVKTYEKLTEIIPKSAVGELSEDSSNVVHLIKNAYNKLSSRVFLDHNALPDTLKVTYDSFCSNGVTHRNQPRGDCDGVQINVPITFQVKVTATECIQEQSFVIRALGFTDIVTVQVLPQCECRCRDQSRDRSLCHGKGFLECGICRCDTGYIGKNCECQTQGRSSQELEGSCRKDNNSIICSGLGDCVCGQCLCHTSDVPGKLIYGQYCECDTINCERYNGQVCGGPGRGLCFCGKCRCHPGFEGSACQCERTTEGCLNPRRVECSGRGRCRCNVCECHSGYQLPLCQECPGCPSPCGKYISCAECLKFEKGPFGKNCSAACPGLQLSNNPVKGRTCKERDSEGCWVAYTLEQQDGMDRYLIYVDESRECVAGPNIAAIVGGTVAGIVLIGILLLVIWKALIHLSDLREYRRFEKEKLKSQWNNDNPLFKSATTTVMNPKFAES

Compound: Cc1ccccc1NC(=O)Nc1ccc(CC(=O)N[C@@H](CCCCNC(=O)/C=C/c2cccnc2)C(=O)N[C@@H](CCCC(=O)O)C(=O)NC2(C(=O)NCCOCCOCCNC(=O)CCC(=O)NCCOCCOCCNC(=O)CCC(=O)N[C@@H](CCCCNC(=O)CCCC[C@@H]3SC[C@@H]4NC(=O)N[C@@H]43)C(N)=O)CCCCC2)cc1
inhibition (Mus musculus [1]): inactive

Activity [3]: Active
Activity [4]: Active
Activity [5]: inactive
Activity [6]: inactive
Activity [7]: inactive
Activity [8]: inactive
Activity [9]: inactive
Activity [10]: Active
Activity [11]: Active
Activity [12]: Active
inhibition [29]: Active
inhibition [30]: Active
Activity [31]: inactive
Activity [32]: Active
Compound: Cc1ccccc1NC(=O)Nc1ccc(CC(=O)N[C@@H](CCCCNC(=O)/C=C/c2cccnc2)C(=O)N[C@@H](CCCC(=O)O)C(=O)NC2(C(N)=O)CCCCC2)cc1
Activity (CHO [2]): Active
Activity (CHO [13]): Active
Activity (CHO [14]): Active
Activity (CHO [15]): Active
Activity (CHO [16]): Active
Activity (CHO [17]): inactive
Activity (CHO [18]): inactive
Activity (CHO [19]): Active
Activity (CHO [20]): inactive
Activity (CHO [21]): Active
Activity (CHO [22]): Active
Activity (CHO [23]): Active
Activity (CHO [24]): Active
Activity (CHO [25]): Active
Activity (CHO [26]): Active
Activity (CHO [27]): Active
inhibition (Mus musculus [28]): Active
Activity (CHO [33]): Active
